From ChEMBL document CHEMBL4308840, “Identification of the First Synthetic Allosteric Modulator of the CB2 Receptors and Evidence of Its Efficacy for Neuropathic Pain Relief” (2018) come the findings set out here.

Active and inactive are the calls of the source.

Assay [1] addresses Cannabinoid receptor 2 (Homo sapiens) (UniProt P34972). As to the kind of experiment: Positive allosteric modulation of human CB2R expressed in CHO cell membranes assessed as increase in [3H]CP55940 binding after 60 mins by liquid scintillation spectrometric method. In outline:
(§1)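 Membranes (50 µg protein) from CHO cells stably expressing human CB1R or CB2R, incubated with 0.7 nM [3H]CP55940 in 50 mM Tris binding buffer with 0.1% BSA, pH 7.4, at 37 °C for 60 min. Vehicle 0.1% DMSO. Ended with ice-cold buffer and vacuum filtration through GF/B filters, then liquid scintillation counting. Specific binding is total minus binding with 1 µM unlabelled CP55940. Six independent experiments, each in duplicate.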

For assay [2], the target named is Cannabinoid receptor 1 (Homo sapiens) (UniProt P21554). As to the kind of experiment: Positive allosteric modulation of human CB1R expressed in CHO cell membranes assessed as increase in [3H]CP55940 binding at 100 nM after 60 mins by liquid scintillation spectrometric method. In outline: as §1
For assay [3] the target is unchanged. As to the kind of experiment: Displacement of [3H]CP55940 from human CB1R expressed in CHO cell membranes at 100 nM after 60 mins by liquid scintillation spectrometric method. A digest of the protocol: as §1
(In a radioligand displacement assay an active substance lowers the binding of a labelled ligand.)

Assay [4] has as its system Mus musculus. Kind of assay: Antinociceptive activity in CD-1 albino mouse model of oxaliplatin-induced neuropathic pain assessed as increase in licking latency at 5 to 10 mg/kg, po treated on day 15 post oxaliplatin treatment and measured at 30 to 60 mins post dose by cold plate test. In kind it is functional, organism-based. A digest of the protocol: (§2)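 Male CD-1 mice (22–25 g) received oxaliplatin 2.4 mg kg-1 i.p. in 5% glucose on days 1-2, 5-9 and 12-14; controls got vehicle. On day 15, a single oral dose in 1% carboxymethylcellulose was given. Cold plate held at 4 °C; latency to first hind-paw licking recorded, 60 s cut-off, at 15, 30, 45, 60 and 75 min. n=16 mice over 2 sets; one-way ANOVA with Bonferroni.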

The target in assay [5] is Cannabinoid receptor 2 (Homo sapiens) (UniProt P34972). Kind of assay: Stimulation of [35S]GTPgammaS binding to human CB2R expressed in CHO cell membranes at 100 nM after 90 mins by liquid scintillation counting method. It is filed as functional. A digest of the protocol:
(§3)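 Membranes (1 mg/ml) from CHO cells stably expressing human CB1R or CB2R. Incubated with 0.1 nM [35S]GTPγS and 30 µM GDP in 50 mM Tris, 10 mM MgCl2, 100 mM NaCl, 0.2 mM EDTA, 1 mM DTT, pH 7.4, 0.1% DMSO, 30 °C for 90 min. Filtered on GF/B; scintillation counting. Duplicates; six experiments for CB1R, twelve for CB2R with CP55940.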
(In general: Binding of GTPγS marks nucleotide exchange on a G protein.)

Assay [6] shares this target. Kind of assay: Positive allosteric modulation of human CB2R expressed in CHO cell membranes assessed as increase in AEA-stimulated [35S]GTPgammaS binding at 100 nM after 90 mins by liquid scintillation counting method. In kind it is functional. A digest of the protocol:
as §3

Assay [7] has as its system Mus musculus. As to the kind of experiment: Antinociceptive activity in CD-1 albino mouse model of oxaliplatin-induced neuropathic pain assessed as increase in licking latency at 20 mg/kg, po treated 15 mins after CB2R antagonist SR144528 treatment on day 15 post oxaliplatin treatment and measured up to 75 mins post dose by cold plate test. In kind it is functional, organism-based. In outline: (§4)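 Male CD-1 mice on day 15 after oxaliplatin (2.4 mg kg-1 i.p., days 1-2, 5-9, 12-14) received the selective antagonist i.p., then the oral test dose. Cold plate at 4 °C with 60 s cut-off, licking latency read 15, 30, 45, 60 and 75 min post dose. 16 mice in 2 sets; ANOVA with Bonferroni.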

The target in assay [8] is Cannabinoid receptor 2 (Homo sapiens) (UniProt P34972). Kind of assay: Positive allosteric modulation of human CB2R expressed in CHO cell membranes assessed as decrease in [3H]CP55940 dissociation at 100 nM up to 2 hrs by liquid scintillation spectrometric method. A digest of the protocol: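 Human CB2R CHO membranes (50 µg protein) were used for [3H]CP55940 dissociation in Tris buffer with 0.1% BSA, pH 7.4, with or without 100 nM test compound. Dissociation followed 0.5–120 min at 25 °C; filtration and scintillation counting. Nonspecific binding taken with 1 µM unlabelled ligand. Four experiments in duplicate.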

Assay [9] has as its target T1, Monoglyceride lipase (Homo sapiens) (UniProt Q99685).
T1 sequence (whole entry): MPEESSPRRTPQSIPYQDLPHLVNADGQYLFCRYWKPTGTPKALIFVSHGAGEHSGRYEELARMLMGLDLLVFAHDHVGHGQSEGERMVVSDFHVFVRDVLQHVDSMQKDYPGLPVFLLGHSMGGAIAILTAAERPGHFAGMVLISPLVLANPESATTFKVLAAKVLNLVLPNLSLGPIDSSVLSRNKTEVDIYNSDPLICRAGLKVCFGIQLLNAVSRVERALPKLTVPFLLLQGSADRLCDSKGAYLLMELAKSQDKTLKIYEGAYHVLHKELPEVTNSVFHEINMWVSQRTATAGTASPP
Kind of assay: Inhibition of recombinant human MAGL at <10 uM using 4-NPA as substrate after 30 mins by colorimetric method. A digest of the protocol:
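Human recombinant MAGL, 11 ng/well, with 100 µM (final) 4-nitrophenylacetate in 10 mM Tris pH 7.2, 1 mM EDTA, 0.1 mg/ml BSA, at room temperature for 30 min. 4-Nitrophenol release read at 405 nm. Controls were no-compound and no-enzyme reactions.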

Assay [10] addresses Cannabinoid receptor 2 (Homo sapiens) (UniProt P34972). Kind of assay: Positive allosteric modulation of human CB2R expressed in CHO cell membranes assessed as increase in 2-AG-stimulated [35S]GTPgammaS binding at 100 nM after 90 mins by liquid scintillation counting method. In kind it is functional. In outline:
as §3

For assay [11], the system named is Mus musculus. As to the kind of experiment: Antinociceptive activity in CD-1 albino mouse model of oxaliplatin-induced neuropathic pain assessed as licking latency time at 20 mg/kg, po treated on day 15 post oxaliplatin treatment and measured at 60 mins post dose by cold plate test (reference value: 9.7 +/- 0.9 secs). In kind it is functional. A digest of the protocol: as §2

Assay [12] addresses Cannabinoid receptor 1 (Homo sapiens) (UniProt P21554). Kind of assay: Positive allosteric modulation of human CB1R expressed in CHO cell membranes assessed as increase in [3H]CP55940 binding at 10 uM after 60 mins by liquid scintillation spectrometric method.
The target in assay [13] is Cannabinoid receptor 2 (Homo sapiens) (UniProt P34972). Kind of assay: Positive allosteric modulation of human CB2R expressed in CHO cell membranes assessed as increase in CP55940-stimulated [35S]GTPgammaS binding at 100 nM after 90 mins by liquid scintillation counting method. It is filed as functional. A digest of the protocol: as §3
Assay [14] concerns Mus musculus. Kind of assay: Antinociceptive activity in CD-1 albino mouse model of oxaliplatin-induced neuropathic pain assessed as licking latency time at 20 mg/kg, po treated on day 15 post oxaliplatin treatment and measured up to 15 mins post dose by cold plate test (reference value: 9.7 +/- 0.9 secs). In kind it is functional. A digest of the protocol: as §2
Assay [15] concerns the target Cannabinoid receptor 1 (Homo sapiens) (UniProt P21554). Kind of assay: Allosteric modulation of human CB1R expressed in CHO cell membranes assessed as effect on CP55940-stimulated [35S]GTPgammaS binding at 100 nM after 90 mins by liquid scintillation counting method. In kind it is functional. In outline:
as §3

Assay [16] concerns Mus musculus. Kind of assay: Antinociceptive activity in CD-1 albino mouse model of oxaliplatin-induced neuropathic pain assessed as increase in licking latency at 20 mg/kg, po treated 15 mins after CB1R antagonist SR141716A treatment on day 15 post oxaliplatin treatment and measured up to 75 mins post dose by cold plate test. In kind it is functional, organism-based. In outline:
as §4

In assay [17] the test system is Mus musculus. As to the kind of experiment: Antinociceptive activity in CD-1 albino mouse model of oxaliplatin-induced neuropathic pain assessed as increase in licking latency at 1 to 10 mg/kg, po treated 15 mins after MAGL inhibitor trans-(1-(1-(1H-1,2,4-Triazole-1-carbonyl)piperidin-4-yl)-4-benzo[d][1,3]dioxol-5-yl)-3-(4-fluorophenyl)azetidin-2-one treatment on day 15 post oxaliplatin treatment and measured up to 75 mins post dose by cold plate test. It is filed as functional. In outline: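 Oxaliplatin model in male CD-1 mice: 2.4 mg kg-1 i.p. in 5% glucose on days 1-2, 5-9 and 12-14, tested day 15. MAGL inhibitor F 1 mg kg-1 p.o. was combined with oral test dosing, both in 1% carboxymethylcellulose. Cold plate latency at 4 °C, 60 s cut-off, read 15–75 min after dosing. 16 mice over 2 sets; ANOVA/Bonferroni; synergy by Chou-Talalay combination index.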

In assay [18] the target is Cannabinoid receptor 1 (Homo sapiens) (UniProt P21554). Kind of assay: Positive allosteric modulation of human CB1R expressed in CHO cell membranes assessed as increase in [3H]CP55940 binding up to 1 uM after 60 mins by liquid scintillation spectrometric method relative to control.
Assay [19] deals with Cannabinoid receptor 2 (Homo sapiens) (UniProt P34972). Kind of assay: Inhibition of [35S]GTPgammaS binding to human CB2R expressed in CHO cell membranes at 100 nM after 90 mins by liquid scintillation counting method. In kind it is functional. A digest of the protocol:
as §3

Chain of Cannabinoid receptor 1 (Homo sapiens) (P21554 whole entry): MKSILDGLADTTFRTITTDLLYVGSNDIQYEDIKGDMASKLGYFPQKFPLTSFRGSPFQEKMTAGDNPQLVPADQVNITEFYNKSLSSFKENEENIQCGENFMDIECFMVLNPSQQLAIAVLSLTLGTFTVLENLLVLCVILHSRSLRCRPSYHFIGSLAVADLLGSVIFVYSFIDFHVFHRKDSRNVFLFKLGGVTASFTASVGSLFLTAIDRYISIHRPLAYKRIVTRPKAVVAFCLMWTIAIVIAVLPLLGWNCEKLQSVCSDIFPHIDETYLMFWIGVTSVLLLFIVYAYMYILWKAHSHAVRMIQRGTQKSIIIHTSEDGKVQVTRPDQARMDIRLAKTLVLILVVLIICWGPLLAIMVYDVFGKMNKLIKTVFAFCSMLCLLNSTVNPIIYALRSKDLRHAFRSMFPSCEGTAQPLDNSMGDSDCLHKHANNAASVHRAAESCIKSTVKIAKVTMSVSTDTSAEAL
Chain of Cannabinoid receptor 2 (Homo sapiens) (P34972 whole entry): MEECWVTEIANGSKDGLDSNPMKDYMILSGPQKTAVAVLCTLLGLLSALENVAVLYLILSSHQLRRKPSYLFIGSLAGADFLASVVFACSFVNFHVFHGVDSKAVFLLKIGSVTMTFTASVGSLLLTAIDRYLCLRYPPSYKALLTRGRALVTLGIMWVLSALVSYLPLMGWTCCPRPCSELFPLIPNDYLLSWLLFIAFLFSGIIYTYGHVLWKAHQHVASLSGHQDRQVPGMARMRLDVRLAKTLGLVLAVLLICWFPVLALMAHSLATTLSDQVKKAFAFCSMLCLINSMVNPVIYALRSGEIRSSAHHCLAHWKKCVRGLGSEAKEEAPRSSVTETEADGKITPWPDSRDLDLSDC

`Cc1c(-c2ccccc2)cc(NC(=O)C2CCCCCC2)c(=O)n1Cc1ccc(F)cc1`: the outcome in assay [1] was inactive. For the same molecule, the outcome in assay [2] was Active.
`Cc1c(Cl)cc(NC(=O)C2CCCCCC2)c(=O)n1Cc1ccc(F)cc1`: the outcome in assay [1] was inactive. The inhibition result in [3] was “Active”.
Regarding `Cc1c(Br)c[nH]c(=O)c1NC(=O)C1CCCCCC1`, the result in assay [1] was inactive. The inhibition entry in [3] is “Active”.
As for `Cc1c(Cl)cn(Cc2ccc(F)cc2)c(=O)c1NC(=O)C1CCCCCC1`, the outcome in assay [1] was inactive. In addition, in assay [2], the outcome was Active.
Consider `Cc1c(F)cc(NC(=O)C2CCCCCC2)c(=O)n1Cc1ccc(F)cc1`, for which, in [1], the outcome was inactive. Besides, the result in assay [2] was Active.
Turning to `O=C(Nc1c(O)c(Br)cn(Cc2ccc(F)cc2)c1=O)C1CCCCCC1`, the outcome in assay [1] and in assay [2] was Active.
As for `Cc1c(-c2ccccc2)cn(Cc2ccc(F)cc2)c(=O)c1NC(=O)C1CCCCCC1`, the result in assay [1] was inactive. Also, the result in assay [2] was Active.
For `COc1ccc(-c2cc(NC(=O)C3CCCCCC3)c(=O)n(Cc3ccc(F)cc3)c2C)cc1`, in that order: “inactive” and “Active”.
Taken in the same sequence, the figures for `Cc1c(Br)cc(NC(=O)C2CCCCCC2)c(=O)n1Cc1ccc(F)cc1` were “inactive” and “Active”.
As to `Cc1c(Br)cn(Cc2ccc(F)cc2)c(=O)c1NC(=O)C1CCCCCC1`, the result in assay [4], in [8], in assay [1], in [2], in assay [10] and in [13] was Active. For the same molecule, the outcome in assay [16] was Active. For the same molecule, the outcome in [5], in assay [6], in assay [7], in [12] and in assay [15] was inactive. In addition, the inhibition result in [9] and in [19] was “inactive” each time. In addition, the results for the Time in assay [11] and in assay [14] were 0.75 min and 0.5 min, respectively. The CI in assay [17] amounted to 0.2012. Besides, the Activity in assay [18] came out at 40%.
For `Cc1ccn(Cc2ccc(F)cc2)c(=O)c1NC(=O)C1CCCCCC1`, the outcome in [1] was inactive. Further, the inhibition entry in [3] was “Active”.
Regarding `COc1ccc(-c2cn(Cc3ccc(F)cc3)c(=O)c(NC(=O)C3CCCCCC3)c2C)cc1`, in assay [1], the outcome was inactive. The outcome in assay [2] was Active.
As to `Cc1ccc(NC(=O)C2CCCCCC2)c(=O)n1Cc1ccc(F)cc1`, the result in assay [1] was inactive. In addition, in assay [3], the inhibition entry was “Active”.
